These results are taken from ChEMBL document CHEMBL3098033, “Design, synthesis and biological evaluation of imine resveratrol derivatives as multi-targeted agents against Alzheimer's disease” (Eur J Med Chem, 2014).

Calls of active or inactive are those of the source. The calls are words filed in the database; no cut-off is given here. Bounds are passed on as bounds.

Data set [1] addresses Amyloid-beta precursor protein (Homo sapiens) (UniProt P05067). Nature of the data set: Inhibition of amyloid beta (1 to 42) (unknown origin) self-induced aggregation at 20 uM after 46 to 48 hrs by thioflavin-T based fluorometric assay. An outline of the steps:
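HFIP-pretreated Aβ(1–42) redissolved at 25 μM in 50 mM phosphate buffer, pH 7.4. Compound at 20 μM final, with 10% final solvent, run in independent triplicates with a solvent control. Incubated in the dark at room temperature for 46–48 h without agitation. 5 μM ThT in glycine-NaOH pH 8.0 added, ex/em 446/490 nm. Inhibition = 100 − (IFi/IFo × 100).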

Data set [2] deals with Radical scavenging activity. Briefly: Antioxidant activity assessed as DPPH free radical scavenging activity after 30 mins by spectrophotometric analysis. Format: functional. An outline of the steps: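 Methanolic DPPH at 400 μM combined with serially diluted sample (1:9 by volume), 30 min at 37 °C in the dark, absorbance at 517 nm. Scavenging % = [1 − (A − C)/B] × 100, with a sample-only blank and MeOH as negative control. IC50 values are mean ± SD of three determinations.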

Data set [3] has as its system SH-SY5Y. Briefly: Neuroprotective activity in human SH-SY5Y cells assessed as inhibition H2O2-induced reduction of cell viability at 10 uM after 24 hrs by phase-contrast micrograph analysis. Type of data set: functional, cell-based. An outline of the steps: (§1)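 SH-SY5Y cells seeded at 1×10^4 cells/well. After 24 h, medium replaced with compound (1.25, 2.5, 5, 10 μM) for 24 h at 37 °C. Cells then exposed to 100 μM H2O2 for 24 h and assessed by MTT, with phase-contrast images (200×). Viability given relative to cells without H2O2, three independent experiments.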

Data set [4] deals with SH-SY5Y. Briefly: Neuroprotective activity in human SH-SY5Y cells assessed as inhibition H2O2-induced reduction of cell viability at 1.25 to 10 uM after 24 hrs by phase-contrast micrograph analysis. Format: functional, cell-based. Conditions: in the assay text read “MTT assay” for “phase-contrast micrograph analysis”. The procedure, abridged: as §1
Data set [5] in a line: Cytotoxicity against human SH-SY5Y cells assessed as reduction of cell viability at 1 to 50 uM after 24 hrs by MTT assay. Format: cell-based. An outline of the steps: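 SH-SY5Y cells grown in EMEM/Ham's F-12 (1:1) with 10% FBS, penicillin and streptomycin, 37 °C, 5% CO2. Seeded at 1×10^4 cells/well, switched to serum-free medium, exposed to compound for 24 h. MTT 4 h at 37 °C, formazan dissolved in DMSO, A570 with 630 nm reference. Mean ± SD of three independent experiments.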
On the technique in general: Tetrazolium dyes change colour on reduction, which living cells bring about.

Data set [6] has as its target Amyloid-beta precursor protein (Homo sapiens) (UniProt P05067). Nature of the data set: Inhibition of Cu2+-induced amyloid beta (1 to 42) (unknown origin) aggregation at 50 uM after 24 hrs by thioflavin-T based fluorometric assay. The procedure, abridged:
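Aβ(1–42) at 25 μM final in HEPES pH 6.6 with NaCl, with or without 25 μM Cu2+, plus 50 μM compound, incubated at 37 °C for 24 h. Sample diluted into 50 mM glycine-NaOH pH 8.0 containing 5 μM ThT, read at ex/em 446/490 nm. Mean ± SD of three independent experiments.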

Data set [7] has the same target. Briefly: Inhibition of Cu2+-induced amyloid beta (1 to 42) (unknown origin) aggregation assessed as reduction of H2O2 production at 800 nM after 30 mins by HRP/Amplex red assay. An outline of the steps: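 Mixture of CuCl2 400 nM, Aβ, compound 800 nM (1% DMSO) and sodium ascorbate 10 μM in phosphate buffer, 30 min at room temperature. Amplex Red/HRP working solution then added and incubated a further 30 min at room temperature. Fluorescence read at ex/em 530/590 nm, at least three measurements.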

The nature of data set [8]: Metal chelating activity of the compound assessed as Fe2+-compound complex formation at 25 uM by UV-vis spectrometry. Format: physicochemical.
Data set [9] can be described thus: Metal chelating activity of the compound assessed as Cu2+-compound complex formation at 25 uM by UV-vis spectrometry. Type of data set: physicochemical. The procedure, abridged: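 Difference UV–vis spectra obtained by subtracting metal-alone and compound-alone spectra from the spectra of the mixture. Stoichiometry assessed with ligand fixed at 25 μmol/L and Cu2+ titrated from 2 to 50 μmol/L.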

Data set [10] can be described thus: Ratio of resveratrol IC50 to compound IC50 for DPPH free radical scavenging activity.

Sequence of Amyloid-beta precursor protein (Homo sapiens) (P05067 whole entry): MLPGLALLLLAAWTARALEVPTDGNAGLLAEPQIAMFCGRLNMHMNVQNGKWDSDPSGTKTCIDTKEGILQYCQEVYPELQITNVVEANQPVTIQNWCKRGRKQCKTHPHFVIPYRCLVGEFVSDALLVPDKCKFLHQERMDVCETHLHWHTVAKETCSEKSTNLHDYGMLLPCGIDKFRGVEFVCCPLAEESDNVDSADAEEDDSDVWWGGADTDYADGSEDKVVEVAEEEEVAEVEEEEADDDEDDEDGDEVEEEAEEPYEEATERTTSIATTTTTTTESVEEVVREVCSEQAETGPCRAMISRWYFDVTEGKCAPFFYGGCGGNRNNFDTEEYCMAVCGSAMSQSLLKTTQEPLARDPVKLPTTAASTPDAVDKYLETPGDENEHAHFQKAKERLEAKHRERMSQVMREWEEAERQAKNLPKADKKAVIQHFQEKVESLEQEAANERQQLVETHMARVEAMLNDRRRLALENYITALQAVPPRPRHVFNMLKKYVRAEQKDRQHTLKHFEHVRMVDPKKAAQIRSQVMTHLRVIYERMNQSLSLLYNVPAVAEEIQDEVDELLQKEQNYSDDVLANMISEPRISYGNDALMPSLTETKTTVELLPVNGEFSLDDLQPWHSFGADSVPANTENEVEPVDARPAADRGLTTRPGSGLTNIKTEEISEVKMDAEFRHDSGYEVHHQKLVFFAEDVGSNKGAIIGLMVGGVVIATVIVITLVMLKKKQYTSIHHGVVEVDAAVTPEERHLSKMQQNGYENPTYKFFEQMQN

The inhibition is the change of the read-out against control, counted positive when it falls. Usually IC50 stands for the concentration at which inhibition is half-maximal. In turn, `Oc1cccc(/C=N/c2ccccc2O)c1` had an inhibition in [1] of 64.3%. Further, in data set [2], the IC50 stood at 66.6 µM.
In the case of `Oc1cccc(/N=C/c2ccccc2O)c1`, the inhibition in data set [1] worked out at 66.1%. In data set [2], the IC50 was above 2000 µM.
In turn, `CN(C)c1ccc(/C=N/c2ccccc2O)cc1` showed an inhibition in data set [1] of 55.8%. For the same molecule, the concentration for half-maximal inhibition (IC50) in data set [2] is 45.1 µM.
For the molecule `Oc1ccc(/C=C/c2cc(O)cc(O)c2)cc1` [RESVERATROL], the result with SH-SY5Y [3] was Active. The molecule also showed an inhibition in data set [1] of 64.2%. Moreover, the half-inhibitory concentration (IC50) in [2] turned out to be 109 µM.
On to `Oc1ccccc1/N=C/c1cccc(F)c1`, for which the result in the data set on SH-SY5Y [4] was Active. In data set [5], the Activity result is listed as “Non-toxic”. In addition, the inhibition in data set [6] came out at 70.2%; in data set [1], 67.6%. Besides, the IC50 in [2] was 36.8 µM.
In turn, `Oc1ccccc1/N=C/c1ccccc1F` came in with an inhibition in data set [1] of 69.4%. Further, in data set [2], the IC50 was determined as 43.9 µM.
`COc1ccc(/C=N/c2ccccc2O)cc1` gave an inhibition in data set [1] of 35.7%. Moreover, in [2], the 50% inhibitory concentration (IC50) worked out at 32.7 µM.
In [1], `Oc1ccccc1/C=N/c1ccc(F)cc1` had an inhibition of 24.9%. Besides, the 50% inhibitory concentration (IC50) in data set [2] is above 2000 µM.
With `Oc1ccc(/C=N/c2ccccc2O)cc1`, the result with SH-SY5Y [4] was Active. Also, the Activity entry in [5] was “Non-toxic”. In addition, the inhibition turned out to be 83.7% in data set [6] and 70.9% in data set [1]. Also, the IC50 in data set [2] is 26.5 µM.
Molecule `Oc1ccc(/N=C/c2ccccc2O)cc1` came in with an inhibition in data set [1] of 71.2%. Besides, the IC50 in [2] was 399 µM.
For `Oc1ccc(/C=N/c2ccccc2O)c(O)c1`, in [1], the inhibition came to 63.1%. For the same molecule, in data set [2], the concentration for half-maximal inhibition (IC50) came out at 37.8 µM.
Regarding `Oc1ccc(/C=N/c2ccccc2O)cc1O`, in the data set with SH-SY5Y [4], the outcome was Active. Moreover, the Activity entry in data set [5] is reported as “Non-toxic”; in data set [8] it was “Active”; in [9], “Active”. Besides, the inhibition turned out to be 80% in data set [7], 68.1% in data set [6] and 64.6% in data set [1]. The Ratio IC50 in data set [10] is 7.7. Moreover, the 50% inhibitory concentration (IC50) in [2] came to 14.1 µM.
As to `Oc1c(I)cc(Cl)c2cccnc12`, the inhibition is 75% in data set [7] and 66.7% in data set [6].
`COc1ccc(O)c(/C=N/c2ccccc2)c1` yielded an inhibition in data set [1] of 29%. Also, the concentration for half-maximal inhibition (IC50) in data set [2] stood at 794 µM.
`Oc1ccccc1/C=N/c1ccccc1O` showed an inhibition in data set [1] of 67.2%. Moreover, the half-maximal inhibitory concentration (IC50) in [2] was found to be 51.8 µM.
In the case of `O=C(O)CN(CCN(CC(=O)O)CC(=O)O)CC(=O)O`, the inhibition in [7] is above 90%.
As to `COc1ccc(/C=N/c2ccccc2O)cc1OC`, the inhibition in data set [1] worked out at 39.4%. Further, the IC50 in data set [2] came to 28.5 µM.
The molecule `Oc1ccccc1/N=C/c1ccc(F)cc1` returned an inhibition in data set [1] of 67.8%. In [2], the IC50 was 41.3 µM.
Turning to `Oc1ccccc1/C=N/c1cccc(F)c1`, the inhibition in data set [1] was 31.3%. Besides, the IC50 in data set [2] was above 2000 µM.
Molecule `Oc1ccc(Cl)cc1/C=N/c1ccccc1` came in with an inhibition in [1] of 33.8%. Moreover, the 50% inhibitory concentration (IC50) in data set [2] is above 2000 µM.
For the molecule `Oc1ccccc1/N=C/c1ccccc1`, in data set [1], the inhibition is 51.7%. Also, the IC50 in [2] was determined as 39.9 µM.
For `Oc1ccccc1/C=N/c1ccccc1` [2-((PHENYLIMINO)METHYL)PHENOL], in that order: 44.9% and above 2000 µM.
For `Oc1ccccc1/C=N/c1ccccc1F`, in that order: 27.8% and above 2000 µM.
